From PubChem BioAssay AID624075 (Broad Institute, 2012)
Activity calls are given as the source filed them.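 Rule for the calls: active = fitted curve reaches -35% activity change at a concentration no higher than twice the top valid tested dose; inactive = the rest, including activity in the opposite direction.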

Legend:
[1] = P. aeruginosa PAK growth delay under chelation, dose response, whole organism, PAK strain, OD600, EDDHA, dry powder, set 4 (AID 624075); settings: P. aeruginosa PAK growth with EDDHA, OD600, 28 h; at 100 µM (top of the series)
Method in brief: (§1)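 System: wild-type Pseudomonas aeruginosa PAK bacterial culture; Medium: succinate M9 medium, pH 7.0; Also added: EDDHA, 2 µM; Compound dosing: concentration series from 100 µM down to 15 nM final; Incubation: bacterial growth with compounds for 28 h at 30 °C; Detection: OD600 absorbance.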

[2] = tested on: P. aeruginosa PAK growth with EDDHA, OD600, 28 h; experiment: as above
Method in brief: as §1

Compound	activity change, negative = growth inhibition [1]	AC35 [2] [µM]
CCCCC(C#N)c1ccc(F)cn1 (stereo not drawn)	-7.64% (inactive)	–
CCCCC(c1ccc(Cl)cc1)c1nn[nH]n1 (stereo not drawn)	-6.42% (inactive)	–
N#CC(c1ccc(Cl)cc1)c1ccc(Cl)cn1 (stereo not drawn)	-13.9% (inactive)	–
N#CC(c1ccc(Cl)cc1)c1ncccc1Cl (stereo not drawn)	-18.1% (inactive)	–
N#CC(c1ccc(F)cc1)c1cccc(C(F)(F)F)n1 (stereo not drawn)	–	88.7
COCCC(C#N)c1ccc(F)cc1 (stereo not drawn)	-1.57% (inactive)	–
COCCNC(C#N)c1ccc(Cl)cc1 (stereo not drawn)	-2.09% (inactive)	–
N#CC(c1ccc(Cl)cc1)c1cccc(C(F)(F)F)n1 (stereo not drawn)	–	71.1
